In brackets after ≈: the same amount, converted by molar mass. Activity calls are given as the source filed them. The calls are words filed in the database; no cut-off is given here.

The IC50 is the point on the concentration scale where inhibition reaches its midpoint. A lower IC50 goes with greater potency in that assay.

Data set [1] relates to Plasmodium falciparum. Kind of data set: Antimalarial activity against chloroquine-resistant Plasmodium falciparum W2. Format: functional, organism-based. The essentials: (§1)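 Compound DMSO stocks were diluted 400-fold in RPMI 1640 with 25 mM Hepes, 32 mM NaHCO₃ and 10% Albumax I, then 2-fold serially over 11 concentrations. Parasites were exposed for 48 h at 37 °C under 5% O₂/5% CO₂/90% N₂, pulsed with [³H]-hypoxanthine for 18 h, and DNA was harvested onto glass filters for scintillation counting. IC50 was derived by nonlinear-regression logistic dose-response fitting.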

The test system of data set [2] is Plasmodium falciparum. Description: Antimalarial activity against chloroquine-resistant Plasmodium falciparum TM91C235. Format: functional, organism-based. The gist of the method: as §1
Data set [3] relates to Plasmodium falciparum. Description: Antimalarial activity against chloroquine-sensitive Plasmodium falciparum D6. In kind it is functional, organism-based. The gist of the method:
as §1

Data set [4] can be described thus: Toxicity against murine J774 macrophage cells. As to conditions: mouse. Format: cell-based. The gist of the method: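 Murine J774 monocyte-like macrophage subclone G8, maintained in DMEM with 10% fetal calf serum, 2 mM L-glutamine and 50 µg/mL gentamicin at 37 °C in 5% CO2/95% air. Cells seeded at 1 × 10⁴/well and left 24 h. Drug or solvent control, diluted in medium, then added for 72 h. Viability read by MTS tetrazolium/formazan conversion after 1–2 h at 37 °C.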

As for `Oc1cc(Nc2ccnc3cc(Cl)ccc23)cc(-c2ccc(C(F)(F)F)cc2)c1`, the IC50 in data set [1] came out at 300 ng/mL (≈ 723 nM); in data set [2], 140 ng/mL (≈ 338 nM); in data set [3] it was 15 ng/mL (≈ 36.2 nM).
In the case of `CC(C)(C)NCc1cc(Nc2ccnc3cc(Cl)ccc23)cc(-c2ccc(Cl)cc2)c1O` [TEBUQUINE], the IC50 in data set [4] amounted to 1800 ng/mL (≈ 3860 nM); in data set [1] it was 0.04 ng/mL (≈ 0.0858 nM); in data set [3], 0.1 ng/mL (≈ 0.214 nM). Moreover, the result in data set [2] was inactive.
Consider `CC(C)(C)NCc1c(Nc2cc[n+]([O-])c3cc(Cl)ccc23)cc(O)cc1-c1ccc(Cl)cc1`, for which the half-maximal inhibitory concentration (IC50) in data set [1] was determined as 9.2 ng/mL (≈ 19.1 nM); in data set [2] it was 8.8 ng/mL (≈ 18.2 nM); in data set [3], 4.3 ng/mL (≈ 8.91 nM).
As for `[O-][n+]1ccc(Nc2cc(O)cc(-c3ccc(Cl)cc3)c2)c2ccc(Cl)cc21`, the figures for the half-inhibitory concentration (IC50) in data set [1], in data set [2] and in data set [3] were > 1000 ng/mL, 580 ng/mL (≈ 1460 nM) and 397 ng/mL (≈ 999 nM), respectively.
The like results for `CC(C)(C)NCc1c(O)cc(Nc2ccnc3cc(Cl)ccc23)cc1-c1ccc(C(F)(F)F)cc1` were, in that order, 14 ng/mL (≈ 28 nM), 73 ng/mL (≈ 146 nM) and 1.2 ng/mL (≈ 2.4 nM).
The like results for `CC(C)(C)NCc1c(O)cc(-c2ccc(Cl)cc2)c(CNC(C)(C)C)c1Nc1cc[n+]([O-])c2cc(Cl)ccc12` were, in that order, 9.1 ng/mL (≈ 16 nM), 8.5 ng/mL (≈ 15 nM) and 4.1 ng/mL (≈ 7.22 nM).
Turning to `Oc1cc(Nc2ccnc3cc(Cl)ccc23)cc(-c2ccc(Cl)cc2)c1`, the results for the 50% inhibitory concentration (IC50) in data set [1] and in data set [3] were 22.4 ng/mL (≈ 58.8 nM) and 8.8 ng/mL (≈ 23.1 nM), respectively. Further, the outcome in data set [2] was inactive.
`CC(C)(C)NCc1c(O)cc(Nc2ccnc3cc(Cl)ccc23)c(CNC(C)(C)C)c1-c1ccc(C(F)(F)F)cc1`: the IC50 was found to be 3.6 ng/mL (≈ 6.15 nM) in data set [1], 3 ng/mL (≈ 5.13 nM) in data set [2] and 1.8 ng/mL (≈ 3.08 nM) in data set [3].
For `CC(C)(C)NCc1cc(Nc2cc[n+]([O-])c3cc(Cl)ccc23)cc(-c2ccc(Cl)cc2)c1O`, the IC50 in data set [4] worked out at 7200 ng/mL (≈ 14900 nM); in data set [1], 0.9 ng/mL (≈ 1.87 nM); in data set [2] it was 2.3 ng/mL (≈ 4.77 nM); in data set [3], 1.5 ng/mL (≈ 3.11 nM).
Regarding `CC(C)(C)NCc1c(O)cc(-c2ccc(C(F)(F)F)cc2)c(CNC(C)(C)C)c1Nc1ccnc2cc(Cl)ccc12`, the IC50 in data set [4] is 750 ng/mL (≈ 1280 nM); in data set [1], 2.8 ng/mL (≈ 4.79 nM); in data set [2] it was 2 ng/mL (≈ 3.42 nM); in data set [3] it was 1.9 ng/mL (≈ 3.25 nM).
The like results for `CC(C)(C)NCc1c(Nc2ccnc3cc(Cl)ccc23)cc(O)cc1-c1ccc(Cl)cc1` were, in that order, 6100 ng/mL (≈ 13100 nM), 0.4 ng/mL (≈ 0.858 nM), 1.78 ng/mL (≈ 3.82 nM) and 0.3 ng/mL (≈ 0.643 nM).
For `CC(C)(C)NCc1c(O)cc(-c2ccc(Cl)cc2)cc1Nc1ccnc2cc(Cl)ccc12` the same measures were 1600 ng/mL (≈ 3430 nM), 1.6 ng/mL (≈ 3.43 nM), 1.7 ng/mL (≈ 3.64 nM) and 1.4 ng/mL (≈ 3 nM).
The like results for `CC(C)(C)NCc1c(O)cc(Nc2ccnc3cc(Cl)ccc23)c(CNC(C)(C)C)c1-c1ccc(Cl)cc1` were, in that order, 2800 ng/mL (≈ 5080 nM), 5.3 ng/mL (≈ 9.61 nM), 2.5 ng/mL (≈ 4.53 nM) and 2.8 ng/mL (≈ 5.08 nM).
Consider `CC(C)(C)NCc1c(O)cc(-c2ccc(C(F)(F)F)cc2)cc1Nc1ccnc2cc(Cl)ccc12`, for which the IC50 in data set [4] was 1700 ng/mL (≈ 3400 nM); in data set [1], 2.1 ng/mL (≈ 4.2 nM); in data set [2] it was 1.8 ng/mL (≈ 3.6 nM); in data set [3], 1.8 ng/mL (≈ 3.6 nM).
Turning to `CC(C)(C)NCc1c(Nc2ccnc3cc(Cl)ccc23)cc(O)cc1-c1ccc(C(F)(F)F)cc1`, the IC50 was determined as 11600 ng/mL (≈ 23200 nM) in data set [4], 130 ng/mL (≈ 260 nM) in data set [1], 63 ng/mL (≈ 126 nM) in data set [2] and 7.1 ng/mL (≈ 14.2 nM) in data set [3].
Consider `CC(C)(C)NCc1c(O)cc(-c2ccc(Cl)cc2)c(CNC(C)(C)C)c1Nc1ccnc2cc(Cl)ccc12`, for which the IC50 in data set [4] is 3600 ng/mL (≈ 6530 nM); in data set [1] it was 2.6 ng/mL (≈ 4.71 nM); in data set [2], 2.3 ng/mL (≈ 4.17 nM); in data set [3], 2.2 ng/mL (≈ 3.99 nM).

(Values after ChEMBL document CHEMBL1141408, “Synthesis and antimalarial activity of new isotebuquine analogues” (J Med Chem, 2007).)
